# Laboratory results: ChEMBL document CHEMBL1158370, “New antimalarial and cytotoxic 4-nerolidylcatechol derivatives” (Eur J Med Chem, 2009)
# Tests used:
# [1] = test system: Plasmodium falciparum; assay: Antimalarial activity against Plasmodium falciparum K1; type: functional, organism-based
# Method in brief: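 P. falciparum K1 (multidrug-resistant) cultured with compound at serial dilutions; growth measured as percentage reduction versus untreated controls; IC50 derived by probit analysis. Only compounds active in the preliminary single-concentration screen went on to this step.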
# [2] = test system: HCT-8; assay: Cytotoxicity against human HCT8 cells after 72 hrs by MTT assay; type: functional, cell-based
# Method in brief: (§1)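 Human tumour lines were grown in RPMI 1640 with 10% fetal bovine serum and 1% antibiotics at 37 °C under 5% CO2. Plating densities were 0.7 × 10⁵ for HCT-8, 0.6 × 10⁵ for SF-295 and 0.3 × 10⁶ for HL-60. Samples came from a 5 mg/mL DMSO stock and were incubated 72 h. MTT read at 550 nm; growth inhibition relative to […]. Triplicate, two independent experiments.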
# [3] = test system: SF-295; assay: Cytotoxicity against human SF295 cells after 72 hrs by MTT assay; type: functional, cell-based; method in brief: as §1
# [4] = test system: MDA-MB-435; assay: Cytotoxicity against human MDA-MB-435 cells after 72 hrs by MTT assay; type: functional, cell-based
# [5] = test system: HL-60; assay: Cytotoxicity against human HL60 cells after 72 hrs by MTT assay; type: functional, cell-based; conditions: HL-60, 72 h; method in brief: as §1
# [6] = test system: Plasmodium falciparum; assay: Antimalarial activity against Plasmodium falciparum K1 at 50 ug/mL; type: functional
# Method in brief: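 Preliminary screen against P. falciparum K1 at two concentrations, printed as 50 and 2.5 (unit unclear). Parasite growth given as percentage reduction versus untreated controls.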
structure (smiles),measurement,setting,value
C=C[C@H]1CN2CC[C@H]1C[C@H]2[C@H](O)c1ccnc2ccc(OC)cc12 [QUININE],IC50,[1],12 nM
Oc1ccccc1O [CATECHOL],IC50,"[2]; Homo sapiens, HCT-8, 72 h, read-out: IC50",13.5 µg/mL
same,IC50,[1],80600 nM
same,IC50,"[3]; Homo sapiens, SF-295, 72 h, read-out: IC50",12.9 µg/mL
same,IC50,"[4]; Homo sapiens, MDA-MB-435, 72 h, read-out: IC50",> 25 µg/mL
same,IC50,[5],1.08 µg/mL
CCN(CC)CCCC(C)Nc1ccnc2cc(Cl)ccc12 (stereo unspecified) [CHLOROQUINE PHOSPHATE],IC50,[1],890 nM
C=C[C@@](C)(O)CC/C=C(/C)CCC=C(C)C [NEROLIDIOL],IC50,[2]; hct-8,Not Active
same,IC50,[3]; sf-295,Not Active
same,inhibition at 50 µg/mL,[6],50%
same,IC50,[4]; mda-mb-435,Not Active
